In ChEMBL document CHEMBL1153918, “Novel fatty acid synthase (FAS) inhibitors: design, synthesis, biological evaluation, and molecular docking studies” (Bioorg Med Chem, 2009):

What was measured:
FAS = experiment: Therapeutic index, ratio of TC50 for human HLF to IC50 for rat liver FAS; conditions: HLF cells (TC50)
Outline: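 In vitro therapeutic index = TC50 (HLF cells, MTT) / IC50 (purified rat liver FAS, NADPH oxidation at 340 nm).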

HL-60 = experiment: Cytotoxicity against human HL60 cells assessed as cell viability after 2 hrs by MTT assay; format: functional, cell-based; conditions: HL-60, 2 h
Outline: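 HL60 cells in exponential growth suspended in 1640 medium, about 2×10^4 cells/well. Serially diluted compound (DMSO solution) added, then 2 h incubation at 37 °C in 5% CO2. Viable cells counted by MTT. […] given ± SD from three repeats.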

HeLa = experiment: Cytotoxicity against human HeLa cells after 20 hrs by trypan blue exclusion assay; format: functional, cell-based
Outline: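 HeLa cells kept in DMEM with 10% fetal calf serum at 37 °C, 5% CO2, for 24 h. About 2.5×10^4 cells/well exposed to graded concentrations (DMSO solution) for 20 h. Cells then trypsinized and counted by trypan-blue exclusion. Three repeats gave SD.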

Fatty acid synthase = Fatty acid synthase (Rattus norvegicus, UniProt P12785); experiment: Inhibition of rat liver FAS by Coomassie blue staining
Sequence of Fatty acid synthase (P12785 whole entry): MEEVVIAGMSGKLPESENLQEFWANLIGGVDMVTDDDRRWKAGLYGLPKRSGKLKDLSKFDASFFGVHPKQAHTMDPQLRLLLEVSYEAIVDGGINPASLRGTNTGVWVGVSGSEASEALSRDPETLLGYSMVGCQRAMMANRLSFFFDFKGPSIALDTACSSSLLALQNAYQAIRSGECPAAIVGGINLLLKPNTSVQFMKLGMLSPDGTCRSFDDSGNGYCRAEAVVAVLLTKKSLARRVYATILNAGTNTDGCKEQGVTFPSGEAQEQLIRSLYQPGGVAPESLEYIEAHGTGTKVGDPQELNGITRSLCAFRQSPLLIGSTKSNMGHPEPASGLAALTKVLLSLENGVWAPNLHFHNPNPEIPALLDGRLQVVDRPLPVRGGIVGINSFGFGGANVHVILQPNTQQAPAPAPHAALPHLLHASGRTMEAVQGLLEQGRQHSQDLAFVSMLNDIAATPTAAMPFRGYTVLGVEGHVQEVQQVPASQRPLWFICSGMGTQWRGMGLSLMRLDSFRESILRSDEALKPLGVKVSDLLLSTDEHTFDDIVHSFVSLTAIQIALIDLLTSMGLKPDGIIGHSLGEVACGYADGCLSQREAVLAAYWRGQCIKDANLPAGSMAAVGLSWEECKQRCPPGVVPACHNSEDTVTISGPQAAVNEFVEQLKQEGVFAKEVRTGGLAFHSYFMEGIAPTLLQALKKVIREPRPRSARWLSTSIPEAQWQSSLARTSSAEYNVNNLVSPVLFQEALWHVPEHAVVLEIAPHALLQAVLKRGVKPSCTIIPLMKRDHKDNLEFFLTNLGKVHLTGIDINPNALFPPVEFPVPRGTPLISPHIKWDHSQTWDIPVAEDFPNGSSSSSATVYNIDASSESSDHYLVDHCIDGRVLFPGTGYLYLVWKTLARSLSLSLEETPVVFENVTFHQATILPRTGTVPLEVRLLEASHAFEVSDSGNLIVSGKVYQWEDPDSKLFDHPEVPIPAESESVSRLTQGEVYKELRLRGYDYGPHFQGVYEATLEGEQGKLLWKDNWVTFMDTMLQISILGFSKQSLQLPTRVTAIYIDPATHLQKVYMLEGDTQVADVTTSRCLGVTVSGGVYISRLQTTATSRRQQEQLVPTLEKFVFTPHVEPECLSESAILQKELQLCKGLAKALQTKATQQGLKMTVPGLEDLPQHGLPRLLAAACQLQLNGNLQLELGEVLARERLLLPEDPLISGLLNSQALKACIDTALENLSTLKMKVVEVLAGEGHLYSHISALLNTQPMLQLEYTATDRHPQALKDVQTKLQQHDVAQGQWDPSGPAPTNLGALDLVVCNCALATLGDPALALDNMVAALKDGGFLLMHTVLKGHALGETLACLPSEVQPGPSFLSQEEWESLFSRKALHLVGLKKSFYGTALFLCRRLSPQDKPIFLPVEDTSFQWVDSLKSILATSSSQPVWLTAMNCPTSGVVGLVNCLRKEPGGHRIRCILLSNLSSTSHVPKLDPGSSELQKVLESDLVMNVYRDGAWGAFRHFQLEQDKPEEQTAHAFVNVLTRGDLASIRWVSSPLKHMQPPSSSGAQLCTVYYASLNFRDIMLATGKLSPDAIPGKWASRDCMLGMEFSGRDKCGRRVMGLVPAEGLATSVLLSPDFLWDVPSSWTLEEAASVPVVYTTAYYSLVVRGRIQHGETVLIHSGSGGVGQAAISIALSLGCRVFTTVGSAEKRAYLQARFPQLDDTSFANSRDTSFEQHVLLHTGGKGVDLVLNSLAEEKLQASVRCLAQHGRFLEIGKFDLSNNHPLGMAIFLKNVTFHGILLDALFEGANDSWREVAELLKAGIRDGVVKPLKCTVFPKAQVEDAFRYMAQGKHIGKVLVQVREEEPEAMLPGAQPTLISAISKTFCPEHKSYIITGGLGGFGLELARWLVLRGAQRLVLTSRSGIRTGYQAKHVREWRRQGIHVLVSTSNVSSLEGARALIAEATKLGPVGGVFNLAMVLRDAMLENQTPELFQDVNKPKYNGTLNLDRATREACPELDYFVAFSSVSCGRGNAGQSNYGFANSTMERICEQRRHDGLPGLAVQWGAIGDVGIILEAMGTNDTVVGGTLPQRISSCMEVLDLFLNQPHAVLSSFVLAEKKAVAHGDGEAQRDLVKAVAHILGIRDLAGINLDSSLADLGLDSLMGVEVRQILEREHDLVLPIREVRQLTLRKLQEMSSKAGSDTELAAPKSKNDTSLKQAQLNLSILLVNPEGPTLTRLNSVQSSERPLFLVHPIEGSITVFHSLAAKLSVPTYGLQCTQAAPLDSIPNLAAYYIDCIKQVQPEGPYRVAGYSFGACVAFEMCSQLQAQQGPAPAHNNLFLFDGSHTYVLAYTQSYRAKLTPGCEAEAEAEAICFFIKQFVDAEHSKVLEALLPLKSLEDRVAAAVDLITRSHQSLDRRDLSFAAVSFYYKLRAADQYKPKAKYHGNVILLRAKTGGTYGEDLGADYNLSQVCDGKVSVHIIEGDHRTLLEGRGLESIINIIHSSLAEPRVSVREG
Outline: (§1)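 Rat liver FAS purified, about 90% pure by SDS-PAGE with Coomassie staining. Enzyme, compound, NADPH and acetyl-CoA preincubated in K2HPO4 buffer pH 7.0 for 30 min at 37 °C. Malonyl-CoA then added and NADPH oxidation followed at 340 nm for 3 min at 37 °C. IC50 by linear regression, mean of triplicates. Single-point data given as % inhibition at 60 µM.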

[1] = Cytotoxicity against human HLF by MTT assay; format: cell-based; conditions: HLF cells, read-out: TC50 (the source's name)
Outline: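 Human embryonic lung fibroblasts (HLF), viability read by MTT method. TC50 values are means of three experiments.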

[2] = target: Fatty acid synthase (Rattus norvegicus) (UniProt P12785); experiment: Inhibition of rat liver FAS at 60 uM by Coomassie blue staining; outline: as §1
Sequence of Fatty acid synthase (Rattus norvegicus) (P12785 whole entry): as above

Row | Structure (SMILES) | IC50 (Fatty acid synthase) | inhibition [2] | CC50 [1] | also measured
1 | C=C1C(=O)O[C@H](CCCCCCCC)[C@H]1C(=O)O |  |  |  | selectivity ratio (FAS): 5.61
2 | C=C1C(=O)S[C@H](CCCCCCCC)[C@H]1C(=O)O | 2.56 µM |  | 23.7 µM | IC50 (HL-60): 5.38 µM; IC50 (HeLa): 46.1 µM; selectivity ratio (FAS): 9.26
3 | C=C1C(=O)S[C@H](CCCCCC)[C@H]1C(=O)O | 16.7 µM |  | 96.4 µM | selectivity ratio (FAS): 5.76
4 | C=C1C(=O)S[C@H](CCCCCCCCCCC)[C@H]1C(=O)O | 0.79 µM |  | 4.75 µM | 
5 | C=C1C(=O)S[C@H](CCCCCCCCC)[C@H]1C(=O)O | 2.28 µM |  | 6.86 µM | 
6 | C=C1C(=O)S[C@H](CCCCCCCCCC)[C@H]1C(=O)O | 1.19 µM |  | 6.8 µM | 
7 | CCCCCCCCCCC[C@@H]1OC(=O)c2ccccc2[C@H]1C(=O)O (relative stereo) | 19.5 µM |  | 94.2 µM | selectivity ratio (FAS): 4.84
8 | CCCCCCCC[C@@H]1OC(=O)c2ccccc2[C@H]1C(=O)O (relative stereo) | 88.6 µM |  |  | 
9 | CCCCCCCCC[C@@H]1OC(=O)c2ccccc2[C@H]1C(=O)O (relative stereo) | 29.8 µM |  |  | 
10 | CCCCCCCCCC[C@@H]1OC(=O)c2ccccc2[C@H]1C(=O)O (relative stereo) | 24.2 µM |  | > 200 µM | 
11 | CCCCCCC[C@@H]1OC(=O)c2ccccc2[C@H]1C(=O)O (relative stereo) |  | 35.9% |  | 
12 | CCCCCC[C@@H]1OC(=O)c2ccccc2[C@H]1C(=O)O (relative stereo) |  | 19.4% |  | 

Second part, led by results:

Row | IC50 (Fatty acid synthase) | inhibition [2] | Structure (SMILES) | CC50 [1] | also measured
13 | 122 µM |  | CCCCCCCCCC[C@H]1OC(=O)C(=C(C)C)[C@@H]1C(=O)O (relative stereo) | > 200 µM | 
14 | 27.5 µM |  | CCCCCCCCCCC[C@H]1OC(=O)C(=C(C)C)[C@@H]1C(=O)O (relative stereo) | 153 µM | selectivity ratio (FAS): 5.57
15 |  | 38.4% | CCCCCCCCC[C@H]1OC(=O)C(=C(C)C)[C@@H]1C(=O)O (relative stereo) |  | 
16 |  | 23.8% | CCCCCCCCC[C@H]1OC(=O)C(C)(C)[C@@H]1C(=O)O (relative stereo) |  | 
17 |  | 17.4% | CCCCCCCC[C@H]1OC(=O)C(=C(C)C)[C@@H]1C(=O)O (relative stereo) |  | 
18 |  | 16.7% | CCCCCCCC[C@H]1OC(=O)C(C)(C)[C@@H]1C(=O)O (relative stereo) |  | 
